Laboratory results taken from ChEMBL document CHEMBL1123752, “Hexahydro-1H-1-pyrindines from acid rearrangement of 9-alkylidene-5-(m-methoxyphenyl)-2-methylmorphans. A new structural type of narcotic antagonists” (J Med Chem, 1987).
Active and inactive are the calls of the source. The rule behind the calls is not given here.

What was measured:
Mus musculus [1] = assay: Antinociceptive activity was determined by p-phenylquinone-writhing test in mice after subcutaneous administration; I means inactive at 1,10 or 30.0 mg/kg; assay type: functional, organism-based; parameters: dose 30 mg/kg
Procedure, shortened: (§1)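 Mice were dosed subcutaneously. Antinociceptive […] is given in mg/kg with 95% confidence limits.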

Mus musculus [2] = assay: Antinociceptive activity was determined by hot plate test in mice after subcutaneous administration at 50 mg/kg; assay type: functional
Procedure, shortened: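 Mouse hot-plate assay with subcutaneous dosing. Activity is reported as percent effect at a single 50 mg/kg dose.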

Mu-type opioid receptor = Mu-type opioid receptor (Rattus norvegicus, UniProt P33535); assay: Compound administered subcutaneously was evaluated for inhibition constant measured as the displacement of [3H]DAGO from rat brain
Procedure, shortened: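 Membranes from adult male Sprague-Dawley rat whole brain minus cerebellum, washed in 20 mM potassium phosphate pH 7.4, about 1 mg protein per tube. [³H]DAGO was added from a 2 nM solution. Nonspecific binding was defined with 10 μM naloxone (final). Incubation 45 min at 25 °C, then glass-fibre filtration and scintillation counting. Ki was derived by Cheng–Prusoff.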

Mus musculus [3] = assay: Compound administered subcutaneously was evaluated for opioid antagonist activity versus morphine by tail flick antagonism test in mice.; assay type: functional
Procedure, shortened: (§2)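 Mouse tail-flick test run against morphine, with test agent given subcutaneously. Antagonist AD50 is given in mg/kg with 95% confidence limits.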

Mus musculus [4] = assay: Antinociceptive activity was determined by tail flick test in mice after subcutaneous administration; I means inactive at 1,10 or 30.0 mg/kg; assay type: functional, organism-based; parameters: dose 30 mg/kg; procedure, shortened: as §1
Mus musculus [5] = assay: Compound administered subcutaneously was evaluated for antinociceptive activity determined by p-phenylquinone-writhing test in mice; assay type: functional; details: sc; procedure, shortened: as §1
Mus musculus [6] = assay: Antinociceptive activity was determined by tail flick test in mice after subcutaneous administration; IA means inactive at 1,10 or 30.0 mg/kg; assay type: functional, organism-based; parameters: dose 30 mg/kg; procedure, shortened: as §1
Mus musculus [7] = assay: Compound administered subcutaneously was evaluated for Opioid antagonist activity versus morphine by tail flick antagonism test in mice 95% confidence limits are in brackets; assay type: functional; procedure, shortened: as §2
Mus musculus [8] = assay: Antinociceptive activity was determined by hot plate test in mice after subcutaneous administration;IA means inactive at 1,10 or 30.0 mg/kg; assay type: functional, organism-based; parameters: dose 30 mg/kg; procedure, shortened: as §1
Mus musculus [9] = assay: Compound administered subcutaneously was evaluated for Opioid antagonist activity versus morphine by tail flick antagonism test in mice.; assay type: functional; procedure, shortened: as §2
Mus musculus [10] = assay: Antinociceptive activity was determined by p-phenylquinone-writhing test in mice after subcutaneous administration; assay type: functional; details: sc; procedure, shortened: as §1

Chain of Mu-type opioid receptor (P33535 whole entry): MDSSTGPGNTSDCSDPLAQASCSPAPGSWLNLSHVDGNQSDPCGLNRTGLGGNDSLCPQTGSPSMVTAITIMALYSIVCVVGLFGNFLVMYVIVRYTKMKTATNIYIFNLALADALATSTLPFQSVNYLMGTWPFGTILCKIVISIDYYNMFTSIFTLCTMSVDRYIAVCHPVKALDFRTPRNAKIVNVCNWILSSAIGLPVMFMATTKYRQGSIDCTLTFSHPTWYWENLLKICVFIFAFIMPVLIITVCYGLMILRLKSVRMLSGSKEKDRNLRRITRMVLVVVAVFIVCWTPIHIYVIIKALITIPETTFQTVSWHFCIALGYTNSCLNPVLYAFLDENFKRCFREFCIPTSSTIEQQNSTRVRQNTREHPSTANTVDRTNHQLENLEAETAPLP

Row | Structure (SMILES) | ED50 (Mus musculus [1]) | Effect (Mus musculus [2]) [%] | Ki (Mu-type opioid receptor) [nM] | AD50 (Mus musculus [3]) [mg/kg] | ED50 (Mus musculus [4]) | ED50 (Mus musculus [5]) [mg/kg] | ED50 (Mus musculus [6]) | AD50 (Mus musculus [7]) [mg/kg] | ED50 (Mus musculus [8]) | AD50 (Mus musculus [9]) [mg/kg] | ED50 (Mus musculus [10]) [mg/kg]
1 | CN1CC=C(c2cccc(O)c2)[C@@]2(C)CCC[C@@H]12 | inactive | 40 | 81 | 1.7 | inactive | – | – | – | – | – | –
2 | C=CCN1CC[C@]23c4c5ccc(O)c4O[C@H]2[C@@H](O)C=C[C@H]3[C@H]1C5.Cl [NALORPHINE HYDROCHLORIDE] | – | – | 2 | – | – | 0.6 | inactive | 2.6 | – | – | –
3 | CC[C@]12CCC[C@H]1N(C)CC=C2c1cccc(O)c1 | – | – | 84 | – | – | – | inactive | – | inactive | 2.1 | 35.5
